Laboratory results taken from ChEMBL document CHEMBL5696444 (Nat Commun, 2017).
Calls of active or inactive are those of the source. No cut-off for these calls is given here.

How the values were obtained:
HCT-116 [1] = assay: Cytotoxicity against human HCT-116 cells assessed as inhibition of cell viability incubated for > 24 hrs; format: functional
HCT-116 [2] = assay: Induction of apoptosis in human HCT-116 cells assessed as necrosis cells at 1 uM incubated for > 6 hrs by annexin V/PI staining based analysis (Rvb=0.55%); format: functional
HCT-116 [3] = assay: Induction of apoptosis in human HCT-116 cells assessed as viable cells at 5 uM incubated for > 6 hrs by annexin V/PI staining based analysis (Rvb=90.04%); format: functional; conditions: read-out: Activity
[4] = target: AMP-activated protein kinase (AMPK) alpha-1/beta-1/gamma-1 (Homo sapiens) (UniProt P54619+Q9Y478+Q13131); assay: Inhibition of AMPK A1/B1/G1 (unknown origin) at 100 nM in the presence of ATP by Kinome scan method relative to control; format: protein-complex assay
Chain of AMP-activated protein kinase (AMPK) alpha-1/beta-1/gamma-1 (Homo sapiens) (P54619 whole entry): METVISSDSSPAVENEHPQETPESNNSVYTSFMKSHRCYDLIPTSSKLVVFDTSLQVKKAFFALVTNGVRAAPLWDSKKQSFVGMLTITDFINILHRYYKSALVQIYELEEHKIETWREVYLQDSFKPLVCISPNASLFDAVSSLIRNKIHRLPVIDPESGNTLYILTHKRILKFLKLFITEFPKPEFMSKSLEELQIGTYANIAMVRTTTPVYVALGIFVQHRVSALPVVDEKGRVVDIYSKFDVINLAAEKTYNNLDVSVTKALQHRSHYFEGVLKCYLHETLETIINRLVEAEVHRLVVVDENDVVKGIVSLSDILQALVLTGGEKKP
Chain of AMP-activated protein kinase (AMPK) alpha-1/beta-1/gamma-1 (Homo sapiens) (Q13131 whole entry partner): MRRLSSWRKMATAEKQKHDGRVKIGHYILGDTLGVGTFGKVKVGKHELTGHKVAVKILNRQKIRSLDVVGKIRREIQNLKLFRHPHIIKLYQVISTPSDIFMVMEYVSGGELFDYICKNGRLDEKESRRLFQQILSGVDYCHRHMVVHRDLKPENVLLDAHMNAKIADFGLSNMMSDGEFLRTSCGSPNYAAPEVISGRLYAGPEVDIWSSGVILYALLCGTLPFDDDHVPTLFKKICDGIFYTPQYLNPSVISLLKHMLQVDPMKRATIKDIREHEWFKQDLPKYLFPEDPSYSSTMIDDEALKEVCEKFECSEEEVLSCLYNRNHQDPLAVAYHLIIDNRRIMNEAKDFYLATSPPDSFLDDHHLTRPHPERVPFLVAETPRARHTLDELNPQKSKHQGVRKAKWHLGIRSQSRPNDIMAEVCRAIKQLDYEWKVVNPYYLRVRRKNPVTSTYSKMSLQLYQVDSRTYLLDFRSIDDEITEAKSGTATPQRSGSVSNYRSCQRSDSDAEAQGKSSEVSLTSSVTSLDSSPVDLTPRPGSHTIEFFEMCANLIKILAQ
Chain of AMP-activated protein kinase (AMPK) alpha-1/beta-1/gamma-1 (Homo sapiens) (Q9Y478 2-270 partner limits assumed): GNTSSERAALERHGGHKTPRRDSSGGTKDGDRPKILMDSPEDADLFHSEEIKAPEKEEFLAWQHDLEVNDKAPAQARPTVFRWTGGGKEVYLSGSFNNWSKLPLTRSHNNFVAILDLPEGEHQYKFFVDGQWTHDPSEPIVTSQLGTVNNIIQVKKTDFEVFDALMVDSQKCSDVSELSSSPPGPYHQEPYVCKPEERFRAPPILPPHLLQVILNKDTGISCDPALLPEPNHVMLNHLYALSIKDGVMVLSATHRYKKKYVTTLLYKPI

[5] = target: Cyclin-dependent kinase 1/cyclin B1 (Homo sapiens) (UniProt P06493+P14635); assay: Inhibition of CDK1/cyclin B (unknown origin) at 1000 nM in the presence of ATP by Kinome scan method relative to control; format: protein-complex assay
[6] = target: T1, Cyclin-dependent kinase 5/CDK5 activator 1 (Homo sapiens) (UniProt Q00535+Q15078); assay: Inhibition of CDK5/p25 (unknown origin) at 100 nM in the presence of ATP by Kinome scan method relative to control; format: protein-complex assay
T1 sequence (Q00535 whole entry): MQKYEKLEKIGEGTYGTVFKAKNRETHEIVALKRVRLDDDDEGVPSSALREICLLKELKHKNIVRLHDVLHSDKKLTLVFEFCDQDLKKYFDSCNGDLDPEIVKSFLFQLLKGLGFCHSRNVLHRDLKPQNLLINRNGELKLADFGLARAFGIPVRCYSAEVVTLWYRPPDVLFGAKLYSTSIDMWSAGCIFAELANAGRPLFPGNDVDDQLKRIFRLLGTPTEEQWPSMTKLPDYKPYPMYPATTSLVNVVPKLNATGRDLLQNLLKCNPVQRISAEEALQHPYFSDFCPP
T1 sequence (Q15078 99-307 partner limits assumed): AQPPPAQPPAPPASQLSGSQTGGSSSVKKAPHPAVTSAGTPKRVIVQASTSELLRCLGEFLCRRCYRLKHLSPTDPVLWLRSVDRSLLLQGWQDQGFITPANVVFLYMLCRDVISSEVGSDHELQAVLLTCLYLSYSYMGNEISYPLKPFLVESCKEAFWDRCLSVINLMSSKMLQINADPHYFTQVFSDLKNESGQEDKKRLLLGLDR

[7] = target: T1, Cyclin-dependent kinase 5/CDK5 activator 1 (Homo sapiens); assay: Inhibition of CDK5/p35 (unknown origin) at 100 nM in the presence of ATP by Kinome scan method relative to control; format: protein-complex assay
[8] = target: Serine/threonine-protein kinase Chk1 (Homo sapiens) (UniProt O14757); assay: Inhibition of CHEK1 (unknown origin) at 1000 nM in the presence of ATP by Kinome scan method relative to control
Chain of Serine/threonine-protein kinase Chk1 (Homo sapiens) (O14757 whole entry): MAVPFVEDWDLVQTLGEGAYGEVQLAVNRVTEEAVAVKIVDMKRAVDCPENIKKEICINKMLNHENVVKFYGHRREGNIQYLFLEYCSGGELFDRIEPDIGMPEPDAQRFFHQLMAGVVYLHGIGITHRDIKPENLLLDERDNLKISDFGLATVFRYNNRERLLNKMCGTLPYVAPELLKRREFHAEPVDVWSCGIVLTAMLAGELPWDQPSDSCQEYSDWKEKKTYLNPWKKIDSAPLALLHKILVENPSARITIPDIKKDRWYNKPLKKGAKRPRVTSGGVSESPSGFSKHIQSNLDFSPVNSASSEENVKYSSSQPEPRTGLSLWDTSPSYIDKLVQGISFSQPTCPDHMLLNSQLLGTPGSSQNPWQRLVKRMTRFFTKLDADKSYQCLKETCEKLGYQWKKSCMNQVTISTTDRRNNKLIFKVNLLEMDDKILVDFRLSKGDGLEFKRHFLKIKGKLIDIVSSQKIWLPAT

[9] = target: Serine/threonine-protein kinase Chk1 (Homo sapiens) (UniProt O14757); assay: Inhibition of CHEK1 (unknown origin) at 100 nM in the presence of ATP by Kinome scan method relative to control
[10] = target: Serine/threonine-protein kinase Chk2 (Homo sapiens) (UniProt O96017); assay: Inhibition of CHEK2 (unknown origin) at 100 nM in the presence of ATP by Kinome scan method relative to control
Chain of Serine/threonine-protein kinase Chk2 (Homo sapiens) (O96017 whole entry): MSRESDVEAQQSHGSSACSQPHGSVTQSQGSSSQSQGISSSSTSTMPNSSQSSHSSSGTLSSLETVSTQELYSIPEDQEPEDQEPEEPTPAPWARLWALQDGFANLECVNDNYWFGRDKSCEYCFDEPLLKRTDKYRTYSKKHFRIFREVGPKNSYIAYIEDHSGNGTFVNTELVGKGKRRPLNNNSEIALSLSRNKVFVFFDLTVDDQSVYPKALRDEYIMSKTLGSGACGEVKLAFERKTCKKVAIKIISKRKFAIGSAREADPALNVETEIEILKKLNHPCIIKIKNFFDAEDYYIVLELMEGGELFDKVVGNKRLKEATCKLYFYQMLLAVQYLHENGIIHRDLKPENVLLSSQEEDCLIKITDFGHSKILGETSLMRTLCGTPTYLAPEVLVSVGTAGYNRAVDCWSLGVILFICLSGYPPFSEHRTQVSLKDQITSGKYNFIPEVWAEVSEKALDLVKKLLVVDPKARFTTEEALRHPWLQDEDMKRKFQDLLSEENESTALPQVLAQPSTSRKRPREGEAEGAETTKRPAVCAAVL

[11] = target: Ephrin type-A receptor 5 (Homo sapiens) (UniProt P54756); assay: Inhibition of EPHA5 (unknown origin) at 100 nM in the presence of ATP by Kinome scan method relative to control
[12] = target: Tyrosine-protein kinase JAK2 (Homo sapiens) (UniProt O60674); assay: Inhibition of JAK2 (unknown origin) at 100 nM in the presence of ATP by Kinome scan method relative to control
[13] = target: Mitogen-activated protein kinase 11 (Homo sapiens) (UniProt Q15759); assay: Inhibition of MAPK11 (unknown origin) at 1000 nM in the presence of ATP by Kinome scan method relative to control
Chain of Mitogen-activated protein kinase 11 (Homo sapiens) (Q15759 whole entry): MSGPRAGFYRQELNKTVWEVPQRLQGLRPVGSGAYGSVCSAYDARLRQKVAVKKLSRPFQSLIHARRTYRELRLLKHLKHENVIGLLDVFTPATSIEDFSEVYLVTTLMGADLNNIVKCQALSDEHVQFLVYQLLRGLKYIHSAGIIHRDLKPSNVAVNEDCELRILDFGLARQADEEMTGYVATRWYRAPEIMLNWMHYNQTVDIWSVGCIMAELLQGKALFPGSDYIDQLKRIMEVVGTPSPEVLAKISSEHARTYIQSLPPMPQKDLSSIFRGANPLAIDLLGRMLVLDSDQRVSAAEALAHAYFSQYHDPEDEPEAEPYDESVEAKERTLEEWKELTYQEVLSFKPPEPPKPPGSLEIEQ

[14] = target: Mitogen-activated protein kinase 11 (Homo sapiens) (UniProt Q15759); assay: Inhibition of MAPK11 (unknown origin) at 100 nM in the presence of ATP by Kinome scan method relative to control
[15] = target: Mitogen-activated protein kinase 8 (Homo sapiens) (UniProt P45983); assay: Inhibition of MAPK8 (unknown origin) at 1000 nM in the presence of ATP by Kinome scan method relative to control
Chain of Mitogen-activated protein kinase 8 (Homo sapiens) (P45983 whole entry): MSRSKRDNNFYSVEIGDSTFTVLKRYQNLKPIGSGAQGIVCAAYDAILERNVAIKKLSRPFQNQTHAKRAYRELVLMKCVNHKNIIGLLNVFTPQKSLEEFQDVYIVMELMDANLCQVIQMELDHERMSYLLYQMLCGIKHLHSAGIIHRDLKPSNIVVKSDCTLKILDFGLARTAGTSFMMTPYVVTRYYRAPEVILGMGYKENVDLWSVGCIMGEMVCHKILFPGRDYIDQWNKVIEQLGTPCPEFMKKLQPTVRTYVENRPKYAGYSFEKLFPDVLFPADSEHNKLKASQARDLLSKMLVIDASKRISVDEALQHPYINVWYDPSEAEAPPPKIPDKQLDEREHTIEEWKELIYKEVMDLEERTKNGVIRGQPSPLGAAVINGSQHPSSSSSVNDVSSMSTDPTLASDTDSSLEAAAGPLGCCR

[16] = target: Focal adhesion kinase 1 (Homo sapiens) (UniProt Q05397); assay: Inhibition of PTK2 (unknown origin) at 100 nM in the presence of ATP by Kinome scan method relative to control
[17] = target: Proto-oncogene tyrosine-protein kinase ROS (Homo sapiens) (UniProt P08922); assay: Inhibition of ROS1 (unknown origin) at 100 nM in the presence of ATP by Kinome scan method relative to control
[18] = target: CDK7/Cyclin H/MNAT1 (Homo sapiens) (UniProt P51946+P50613+P51948); assay: Inhibition of CDK7/cyclin H/MNAT1 (unknown origin) at 1000 nM in the presence of ATP by Kinome scan method relative to control; format: protein-complex assay
[19] = target: PI3-kinase p110-alpha/p85-alpha (Homo sapiens) (UniProt P27986+P42336); assay: Inhibition of PIK3CA/PIK3R1 (unknown origin) at 1000 nM in the presence of ATP by Kinome scan method relative to control; format: protein-complex assay
[20] = target: Dual specificity protein kinase CLK3 (Homo sapiens) (UniProt P49761); assay: Inhibition of CLK3 (unknown origin) in human HCT-116 cells assessed as increase in CLK3 protein level at 0.5 to 0.1 uM incubated for 6 hrs by immunoblot analysis; format: cell-based; conditions: dose 0.5-0.1 µM
Chain of Dual specificity protein kinase CLK3 (Homo sapiens) (P49761 whole entry, looked up): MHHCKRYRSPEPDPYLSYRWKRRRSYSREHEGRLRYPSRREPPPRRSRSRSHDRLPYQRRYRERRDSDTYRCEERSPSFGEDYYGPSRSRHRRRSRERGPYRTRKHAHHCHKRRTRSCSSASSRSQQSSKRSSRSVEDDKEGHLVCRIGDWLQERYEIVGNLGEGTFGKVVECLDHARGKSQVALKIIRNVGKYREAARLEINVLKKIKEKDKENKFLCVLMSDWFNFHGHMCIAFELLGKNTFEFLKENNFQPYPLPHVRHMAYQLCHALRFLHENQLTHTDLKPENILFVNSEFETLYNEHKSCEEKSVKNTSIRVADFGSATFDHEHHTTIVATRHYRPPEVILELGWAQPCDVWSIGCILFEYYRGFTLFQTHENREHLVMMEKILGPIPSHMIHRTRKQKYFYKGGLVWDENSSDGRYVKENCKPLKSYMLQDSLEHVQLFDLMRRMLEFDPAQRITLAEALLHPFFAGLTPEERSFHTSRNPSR
In short: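 HCT116 cells were treated for 3 or 6 h and lysed in SDS sample buffer (Tris-HCl pH 6.8), then boiled for 5 min. Lysates were run on 5–15% or 4–12% gradient gels and transferred to nitrocellulose or PVDF. Blots were blocked in milk or BSA/TBS-T and probed overnight at 4 °C with anti-phospho-SR (1H4, 1/1000), anti-SR, anti-CLK1 or anti-CLK3 antibodies, with GAPDH as loading control.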

[21] = target: Dual specificity protein kinase CLK1 (Homo sapiens) (UniProt P49759); assay: Inhibition of CLK (unknown origin) in human HCT-116 cells assessed as decrease in SRSF6 phosphorylation level at 0.5 to 1.0 uM incubated for 6 hrs by immunoblot analysis; format: cell-based; conditions: dose 0.5-1 µM
Chain of Dual specificity protein kinase CLK1 (Homo sapiens) (P49759 whole entry, looked up, canonical isoform): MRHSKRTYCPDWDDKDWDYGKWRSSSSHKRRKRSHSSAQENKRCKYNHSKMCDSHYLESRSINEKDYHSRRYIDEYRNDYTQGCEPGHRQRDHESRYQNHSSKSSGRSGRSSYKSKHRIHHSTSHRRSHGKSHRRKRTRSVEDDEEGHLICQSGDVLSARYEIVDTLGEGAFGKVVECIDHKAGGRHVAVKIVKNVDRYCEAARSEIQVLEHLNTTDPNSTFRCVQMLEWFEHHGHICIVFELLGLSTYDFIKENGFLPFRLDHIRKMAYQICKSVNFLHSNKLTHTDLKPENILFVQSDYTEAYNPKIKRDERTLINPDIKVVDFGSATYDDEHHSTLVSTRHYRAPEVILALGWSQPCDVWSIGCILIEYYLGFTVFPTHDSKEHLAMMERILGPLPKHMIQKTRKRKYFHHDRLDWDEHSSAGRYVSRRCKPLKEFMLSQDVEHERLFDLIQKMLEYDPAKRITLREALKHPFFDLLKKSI

HCT-116 [22] = assay: Induction of cell cycle arrest in human HCT-116 cells assessed as S phase at 0.5 uM incubated for 6 hrs by flow cytometry analysis (Rvb=39.3%); format: functional
HCT-116 [23] = assay: Induction of cell cycle arrest in human HCT-116 cells assessed as G0/G1 phase at 5 uM incubated for 6 hrs by flow cytometry analysis (Rvb=35.0%); format: functional
HCT-116 [24] = assay: Induction of cell cycle arrest in human HCT-116 cells assessed as G2/M phase at 10 uM incubated for 6 hrs by flow cytometry analysis (Rvb=25.8%); format: functional
HCT-116 [25] = assay: Induction of cell cycle arrest in human HCT-116 cells assessed as G0/G1 phase at 0.5 uM incubated for 24 hrs by flow cytometry analysis (Rvb=35.7%); format: functional
HCT-116 [26] = assay: Induction of cell cycle arrest in human HCT-116 cells assessed as G0/G1 phase at 10 uM incubated for 24 hrs by flow cytometry analysis (Rvb=35.7%); format: functional
HCT-116 [27] = assay: Induction of cell cycle arrest in human HCT-116 cells assessed as G2/M phase at 10 uM incubated for 24 hrs by flow cytometry analysis (Rvb=17.9%); format: functional
[28] = target: Dual specificity protein kinase CLK1 (Homo sapiens) (UniProt P49759); assay: Inhibition of CLK (unknown origin) in human HCT-116 cells assessed as induction in alternative splicing effect in RBM25-PSEN1 level incubated for 6 hrs by RT-PCR analysis; format: cell-based; conditions: dose 0.2-5 µM
In short: (§1)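 Cells exposed to graded T3 concentrations for 6 h (chosen to avoid cytotoxicity), with a DMSO vehicle control. Total RNA was reverse-transcribed with oligo-dT primers. Targeted splice or conjoined-gene products were quantified by real-time qPCR or by targeted next-generation sequencing. Conjoined-gene isoform expression was normalized to a sequenced housekeeping gene.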

[29] = target: Dual specificity protein kinase CLK1 (Homo sapiens) (UniProt P49759); assay: Inhibition of CLK (unknown origin) in human 184-hTERT cells assessed as induction in alternative splicing effect in S6K skipped exon /canonical form incubated for 6 hrs by RT-PCR analysis; format: cell-based; conditions: dose 0.2-5 µM; in short: as §1

Compound: CN1CCN(C(=O)C(C)(C)c2ccc(C(=O)Nc3cn4cc(-c5ccncc5)ccc4n3)cc2)CC1 [T3-CLK]
- GI (HCT-116 [1]): 0.133 µM
- Activity (HCT-116 [2]): 0.73%
- viability at 5 µM (HCT-116 [3]): 86.6%
- inhibition [4]: -2%
- inhibition [5]: 7%
- inhibition [6]: 2%
- inhibition [7]: 2%
- inhibition [8]: 18%
- inhibition [9]: 10%
- inhibition [10]: 22%
- inhibition [11]: -6%
- inhibition [12]: -7%
- inhibition [13]: 1%
- inhibition [14]: 1%
- inhibition [15]: 3%
- inhibition [16]: -9%
- inhibition [17]: -4%
- inhibition [18]: -3%
- inhibition [19]: 4%
- inhibition [20]: Active
- inhibition [21]: Active
- Activity (HCT-116 [22]): 46.9%
- Activity (HCT-116 [23]): 28.1%
- Activity (HCT-116 [24]): 26.3%
- Activity (HCT-116 [25]): 11.4%
- Activity (HCT-116 [26]): 21.3%
- Activity (HCT-116 [27]): 37.7%
- inhibition [28]: Dose-Dependent Effect
- inhibition [29]: Dose-Dependent Effect
